Hits are enriched below; roughly 1.7% of the tested compounds scored in any of these assays.
DNMT1 block – human DNMT1 methyltransferase inhibitors, primary screen, biochemical, molecular beacon, fluorescence, HinP1I cleavage, uHTS; DNA (cytosine-5)-methyltransferase 1 (Homo sapiens), P26358; inhibition (reported as % activation of signal), % at 10 µM; 0.83% of 360,000 active; in the data active = inhibition above about 50%
SUMO1-SIM PPI – modulators of SUMO1 protein-protein interactions, primary screen, biochemical, uHTS. Small ubiquitin-related modifier 1 (Homo sapiens), P63165. SUMO1 binding to a labelled peptide, TR-FRET, 1 h. inhibition, % at 20 µM. 0.33% of 360,000 active. AID 602429, 2012; in the data active = inhibition above about 37%
Target sequence (P63165 whole entry, looked up): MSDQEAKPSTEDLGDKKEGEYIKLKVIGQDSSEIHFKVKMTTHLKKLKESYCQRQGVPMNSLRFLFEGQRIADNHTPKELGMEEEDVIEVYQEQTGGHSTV
CASP6 VEID inh – human caspase-6 inhibitors, primary screen, biochemical, VEID-R110 fluorescence, single point, set 2. AID 686996, 2013. inhibition, % at 12.5 µM. purified caspase-6, Z-VEID-R110 cleavage fluorescence. 0.53% of 350,000 active. P55212;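 active = mean inhibition across replicates at least about 35%, with every replicate also reaching that limit, limit read from the data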;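 also: 0% = median of neutral control wells and 100% = no fluorescence left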
Target sequence (P55212 24-179 limits assumed): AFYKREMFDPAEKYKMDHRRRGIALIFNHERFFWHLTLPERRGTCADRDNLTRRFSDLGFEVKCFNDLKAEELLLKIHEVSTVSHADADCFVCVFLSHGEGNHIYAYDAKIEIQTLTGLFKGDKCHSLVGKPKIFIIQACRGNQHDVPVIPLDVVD
Target sequence (P55212 194-293 limits assumed): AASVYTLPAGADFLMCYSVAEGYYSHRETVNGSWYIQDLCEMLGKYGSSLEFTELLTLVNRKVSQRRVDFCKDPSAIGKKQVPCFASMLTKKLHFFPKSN
Scp1 inh – Scp-1 phosphatase inhibitors, primary screen, biochemical, colorimetric, uHTS; Carboxy-terminal domain RNA polymerase II polypeptide A small phosphatase 1 (Homo …; Recombinant Scp1, phosphopeptide, malachite green phosphate absorbance; inhibition, % at 20 µM; 0.88% of 340,000 active; AID 493091, 2011;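 active = inhibition above about 50% at 20 µM, limit read from the data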;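 also: plate controls were DMSO wells with enzyme for no effect and wells lacking enzyme for full effect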
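Test system: SCP-1 phosphatase catalytic domain, residues 76-261 | Compound dosing: One concentration, 20 µM, with 1.0% DMSO | Schedule: 45 min room-temperature reaction, 5 min colour, 30 min stabiliser | Detection: Absorbance at 630 nm | Read-out basis: % inhibition of SCP-1 phosphate liberation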
STEP inh – STEP phosphatase inhibitors, primary screen, biochemical, fluorescence intensity, uHTS; Tyrosine-protein phosphatase non-receptor type 5 (Homo sapiens), P54829; recombinant STEP, OMFP fluorogenic substrate; inhibition, % at 20 µM; 0.25% of 360,000 active; AID 588621, 2011;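 active = inhibition at 20 µM, scaled per plate between control wells, above about 37%, limit read from the data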;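 also: 0% = DMSO with enzyme and substrate and 100% = substrate only without enzyme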
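Test system: STEP tyrosine phosphatase / Reagent: OMFP at 25 µM / Doses: 20 µM, 1% DMSO / Read-out: percent inhibition scaled to no-enzyme and uninhibited-enzyme controls, plate-pattern corrected / Detection: FITC-channel fluorescence of OMFP product / Medium: Bis-Tris buffer pH 6.0, 2.5 mM DTT, 0.005% Tween 20 / Schedule: 20 min at room temperature, dark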
LMPTP block – LMPTP phosphatase inhibitors, primary screen, biochemical, fluorescence intensity, uHTS; Low molecular weight phosphotyrosine protein phosphatase (Homo sapiens), P24666; recombinant LMPTP-A, OMFP fluorogenic substrate; inhibition, % at 20 µM; 0.22% of 360,000 active;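 active = compounds that cut the enzyme signal by at least half of the control window in the single-dose screen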;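 also: plate controls were DMSO wells with enzyme plus substrate for no effect and substrate without enzyme for full effect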
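Test system: LMPTP-A phosphatase enzyme; input: 0.625 nM LMPTP-A final; reagent: OMFP substrate, 400 µM final; compound dosing: 20 µM single dose, 3% DMSO; incubation: 50 min dark incubation at room temperature; measured by: endpoint fluorescence intensity from OMFP dephosphorylation; measure: % inhibition relative to no-enzyme and uninhibited control wells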
Scp1 confirm – Scp-1 phosphatase inhibitors, retest, confirmation, biochemical, colorimetric, single concentration; 61% of 2,500 active; recombinant SCP-1 catalytic domain, phosphate release, malachite green absorbance; shares compounds with Scp1 inh; inhibition, % at 20 µM;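 also: plate controls were DMSO with enzyme for no effect and buffer wells lacking enzyme for full effect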
MG interference – colorimetric readout interference by compounds, confirmation, artefact control for Scp-1 inhibitor project, biochemical, single concentration | shares compounds with Scp1 inh | Colorimetric interference counterscreen, malachite green absorbance 630 nm | apparent inhibition (interference), % at 20 µM | 2,500 tested, under 10 active;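 also: compounds added after enzyme reaction finished so only phosphate colour detection is probed; plate controls were DMSO wells with completed Scp-1 reaction for no effect and substrate wells lacking enzyme for full effect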
Scp1 DSF – Scp-1 binding by thermal shift, confirmation, orthogonal assay for Scp-1 inhibitor project, biophysical, differential scanning fluorimetry | Recombinant SCP1, Sypro Orange thermal shift Tm | 25% of 1,500 active | thermal shift relative to vanadate control, % at 40 µM | shares compounds with Scp1 inh;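 active = substances whose mean melting-temperature shift, as a percentage of the reference inhibitor's shift, reaches about 5.3%, limit read from the data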;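 also: 0% = Tm of DMSO wells and 100% = Tm with sodium orthovanadate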
Active calls of the source: *; · = no result shown.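 The calls were made as follows, unless noted: active = inhibition of at least 30% at 20 µM; inactive = the rest.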

SMILES | DNMT1 block | SUMO1-SIM PPI | CASP6 VEID inh | Scp1 inh | STEP inh | LMPTP block | Scp1 confirm | MG interference | others
Oc1ccc(-c2n[nH]c(=S)n2-c2ccc3c(c2)OCCO3)c(O)c1 | 0 | 13 | · | -2 | -1 | -1 | · | ·
CCOC(=O)N1CCC(N2CC34C=CC(O3)C(C(=O)Nc3ccc(F)cc3)C4C2=O)CC1 (stereo unspecified) | -1 | 3 | · | 90* | -1 | 0 | -4 | -10
COc1ccccc1-n1c2nc3ccccc3nc2c2c(=O)n(-c3cc(C)cc(C)c3)cnc21 | -2 | -26 | · | 6 | 3 | 2 | · | ·
O=C(N[C@@H]1CC[C@@H](CCn2cc(-c3ccccc3)nn2)O[C@H]1CO)c1cnccn1 | · | · | 1 | · | · | · | · | ·
CC12CCC(C[N+](C)(C)C1)C2(C)C (stereo unspecified) | 1 | -3 | -1 | 86* | 0 | -1 | 96* | -5 | Scp1 DSF=-5
O=C1Nc2ccccc2C1=Nc1ccc(S(=O)(=O)Nc2nccs2)cc1 | 4 | 88* | 9 | 80* | 38 | 3 | 73* | -5 | Scp1 DSF=13*
Cc1cccc(C)c1NC(=O)C1CCCN1S(=O)(=O)c1ccc2c(c1)n(C)c(=O)c(=O)n2C (stereo unspecified) | 1 | -2 | · | -4 | 1 | -3 | -14 | -18
O=C(c1ccco1)N1CCN(C(=O)c2cc(-c3ccncc3)nc3ccc(Br)cc23)CC1 | -2 | 10 | · | -5 | 2 | -2 | · | ·
CCNC(=O)CN(c1ccccc1OC)S(=O)(=O)c1cccs1 | 1 | -1 | · | -1 | -2 | -1 | · | ·
CCc1ccc(S(=O)(=O)/N=C2\C=C(Nc3ccc(O)cc3)C(=O)c3ccccc32)cc1 | 15 | 20 | · | -15 | 5 | 14 | · | ·
C[C@@H]1NC(=O)c2cc([N+](=O)[O-])cc(I)c2OCC[C@@H](C(=O)NC(CC(=O)O)C(N)=O)NC(=O)[C@H](CCC(=O)O)NC1=O (stereo partly specified) | · | · | · | 50* | · | · | 53* | -13 | Scp1 DSF=-4
CN(C)c1ccc(CNC(=O)CCS(=O)(=O)c2ccc3c(c2)n(C)c(=O)c(=O)n3C)cc1 | 30 | 23 | · | 64* | 2 | -1 | 25 | -12
COC(=O)C1=C(COc2ccccc2)NC(=O)NC1c1ccc2ccccc2c1 (stereo unspecified) | · | · | -4 | 50* | · | · | 31* | -14 | Scp1 DSF=-33
O=C(O)CCCN1C(=O)/C(=C/c2ccncc2)SC1=S | 1 | -27 | -1 | 6 | 1 | -1 | · | ·
CCCc1ccc(C(=O)NNC(=O)c2ccc(Cl)cc2)cc1 | 12 | 3 | · | 94* | 4 | 25 | 74* | -15 | Scp1 DSF=-3
O=C(Cn1cnc2c(nnn2-c2cccc(Cl)c2)c1=O)NCc1ccccc1 | 34 | 7 | -2 | 53* | 8 | 33 | 62* | -18 | Scp1 DSF=-5
CC(=O)OCC1=C(C(=O)O)N2C(=O)C(NC(=O)C(C)Cn3nc(C)c(Cl)c3C)C2SC1 (stereo unspecified) | 24 | 3 | 28 | 53* | 1 | 1 | 67* | -5 | Scp1 DSF=-1
O=C(COc1cc(O)c2c(=O)cc(-c3ccccc3)oc2c1)c1ccccc1 | 8 | 1 | · | -9 | -6 | 4 | · | ·
